The target in test [1] is Neuronal acetylcholine receptor; alpha4/beta2 (Rattus norvegicus, UniProt P09483+P12390). Put plainly: Displacement of [3H]epibatidine from rat alpha4beta2 nAChR expressed in HEK293 cell membranes after 4 hrs by scintillation counting method. Summed up:
(§1)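 Membranes from HEK293 lines stably expressing α3β4, α4β4 or α4β2 nAChR, [3H]epibatidine competition binding. Ki came from concentration-inhibition curves. Means of 3–5 experiments in duplicate.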
For orientation: Loss of bound radioactivity is the signal in a displacement assay; it reports binding, not function.

The target of test [2] is Neuronal acetylcholine receptor; alpha4/beta4 (Rattus norvegicus, UniProt P09483+P12392). Put plainly: Displacement of [3H]epibatidine from rat alpha4beta4 nAChR expressed in HEK293 cell membranes after 4 hrs by scintillation counting method. Summed up: as §1
The target in test [3] is T1, Neuronal acetylcholine receptor; alpha3/beta4 (Rattus norvegicus, UniProt P04757+P12392). Put plainly: Displacement of [3H]epibatidine from rat alpha3beta4 nAChR expressed in HEK293 cell membranes after 4 hrs by scintillation counting method. In short, it runs like this: as §1
For test [4], the target named is T1, Neuronal acetylcholine receptor; alpha3/beta4. The test can be described thus: Antagonist activity at rat alpha3beta4 nAChR expressed in HEK293 cells assessed as inhibition of (S)-nicotine-induced […] response measured up to 90 secs by FMP assay. The format is cell-based. Summed up:
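Rat α3β4 nAChR in stably expressing HEK293 cells, FLIPR Membrane Potential Blue assay. Antagonist mode against (S)-nicotine at EC70–EC90. IC50 derived from concentration-inhibition curves. Means of 3–5 experiments in duplicate.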

Test [5] deals with Nicotinic acetylcholine receptor alpha-4/beta-2 (Mus musculus, UniProt Q8R493+Q9ERK7). Put plainly: Antagonist activity at mouse alpha4beta2 nAChR expressed in HEK293 cells assessed as inhibition of (S)-nicotine-induced […] response measured up to 90 secs by FMP assay. The format is cell-based. Summed up:
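Mouse α4β2 nAChR in stably expressing HEK293T cells, FLIPR Membrane Potential Blue assay. IC50 came from concentration-inhibition curves. Means of 3–5 experiments in duplicate.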

The target in test [6] is T2, Neuronal acetylcholine receptor subunit alpha-7 (Homo sapiens, UniProt P36544). The test can be described thus: Agonist activity at human alpha7 nAChR expressed in HEK293 cells co-expressing Ric-3/NACHO assessed as induction of calcium mobilization at >= 10 uM measured up to 90 secs in presence of PNU-120596 by FLIPR assay. The format is cell-based. (Calcium assays in cells follow changes in intracellular calcium, usually with a dye or a luminescent sensor.)

Test [7] has as its target T2, Neuronal acetylcholine receptor subunit alpha-7. The test can be described thus: Agonist activity at human alpha7 nAChR expressed in HEK293 cells co-expressing Ric-3/NACHO assessed as induction of calcium mobilization at 10 uM measured up to 90 secs in presence of PNU-120596 by FLIPR assay. The format is cell-based.
The target is the same in test [8]. The test can be described thus: Agonist activity at human alpha7 nAChR expressed in HEK293 cells co-expressing Ric-3/NACHO assessed as induction of calcium mobilization at 30 uM measured up to 90 secs in presence of PNU-120596 by FLIPR assay. The format is cell-based.
The target is the same in test [9]. The test can be described thus: Agonist activity at human alpha7 nAChR expressed in HEK293 cells co-expressing Ric-3/NACHO assessed as induction of calcium mobilization at 0.3 to 3 uM measured up to 90 secs in presence of PNU-120596 by FLIPR assay. The format is cell-based.
Test [10] has the same target. Put plainly: Agonist activity at human alpha7 nAChR expressed in HEK293 cells co-expressing Ric-3/NACHO assessed as induction of calcium mobilization at 1 to 3 uM measured up to 90 secs in presence of PNU-120596 by FLIPR assay. The format is cell-based.
For test [11], the system named is Mus musculus. The test can be described thus: Anti-depressant like activity in sc dosed mouse assessed as increase in swimming activity administered 15 mins prior to testing by forced swim test. The format is functional, organism-based. In short, it runs like this: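 Mouse forced swim test, n = 9–10 per group, doses 1, 3 and 10 mg/kg. Each mouse was placed in a 16 cm diameter beaker with 20 cm of water at 23.5–24.5 °C for 6 min. Camera-tracked total swim distance was scored after the first minute. Analysed by one-way ANCOVA with planned pairwise comparisons.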

Test [12] deals with Neuronal acetylcholine receptor; alpha4/beta2 (Homo sapiens, UniProt P17787+P43681). The test can be described thus: Displacement of [3H]cytisine from human alpha4beta2 nAChR expressed in human SH-EP1 cell membranes after 75 mins by liquid scintillation spectrometry.
Test [13] is filed under the species Rattus norvegicus. Put plainly: Selectivity ratio of Ki for rat alpha4beta4 nAChR to Ki for rat alpha4beta2 nAChR.
The species entered for test [14] is Rattus norvegicus. The test can be described thus: Selectivity ratio of Ki for rat alpha3beta4 nAChR to Ki for rat alpha4beta2 nAChR.
For test [15], the target named is T2, Neuronal acetylcholine receptor subunit alpha-7. The test can be described thus: Agonist activity at human alpha7 nAChR expressed in HEK293 cells co-expressing Ric-3/NACHO assessed as induction of calcium mobilization measured up to 90 secs in presence of PNU-120596 by FLIPR assay. The format is cell-based. In short, it runs like this:
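Human α7 nAChR stably co-expressed with Ric-3 and NACHO in HEK293 cells, Ca2+/Fluo-4 fluorescence assay. Assay buffer held 3 μM PNU-120596 (α7 PAM) to slow desensitization. Agonist concentration-response curves gave EC50 and Rmax. Means of 3–5 experiments run in duplicate.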

The target of test [16] is Neuronal acetylcholine receptor; alpha4/beta2 (Rattus norvegicus) (UniProt P09483+P12390). The test can be described thus: Potency index, ratio of DHbetaE Ki to test compound Ki for rat alpha4beta2 nAChR. The format is protein-complex assay.
In test [17] the target is Neuronal acetylcholine receptor; alpha4/beta4 (Rattus norvegicus) (UniProt P09483+P12392). Put plainly: Potency index, ratio of DHbetaE Ki to test compound Ki for rat alpha4beta4 nAChR. The format is protein-complex assay.
Test [18] concerns the target Neuronal acetylcholine receptor; alpha3/beta4 (Rattus norvegicus) (UniProt P04757+P12392). The test can be described thus: Potency index, ratio of DHbetaE Ki to test compound Ki for rat alpha3beta4 nAChR. The format is protein-complex assay.
Test [19] can be described thus: Selectivity ratio of IC50 for rat alpha3beta4 nAChR to IC50 for mouse alpha4beta2 nAChR.
In test [20] the test system is Mus musculus. Put plainly: Anti-depressant like activity in mouse assessed as increase in swimming activity at 10 mg/kg, sc administered 15 mins prior to testing by forced swim test. The format is functional, organism-based. Summed up: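 Mice (n = 9–10) placed singly in a 16 cm beaker filled with water to 20 cm at 23.5–24.5 °C. Total swim distance over the 6 min test was recorded by overhead camera. Analysed by one-way ANCOVA, then planned pairwise comparisons of predicted means.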

Consider twelve molecules from ChEMBL document CHEMBL4052830, “Dual Nicotinic Acetylcholine Receptor α4β2 Antagonists/α7 Agonists: Synthesis, Docking Studies, and Pharmacological Evaluation of Tetrahydroisoquinolines and Tetrahydroisoquinolinium Salts” (J Med Chem, 2018).

Activity calls are given as the source filed them. No cut-off for these calls is given here.

Neuronal acetylcholine receptor; alpha4/beta2 (Rattus norvegicus, UniProt P09483+P12390), sequence (P09483 whole entry): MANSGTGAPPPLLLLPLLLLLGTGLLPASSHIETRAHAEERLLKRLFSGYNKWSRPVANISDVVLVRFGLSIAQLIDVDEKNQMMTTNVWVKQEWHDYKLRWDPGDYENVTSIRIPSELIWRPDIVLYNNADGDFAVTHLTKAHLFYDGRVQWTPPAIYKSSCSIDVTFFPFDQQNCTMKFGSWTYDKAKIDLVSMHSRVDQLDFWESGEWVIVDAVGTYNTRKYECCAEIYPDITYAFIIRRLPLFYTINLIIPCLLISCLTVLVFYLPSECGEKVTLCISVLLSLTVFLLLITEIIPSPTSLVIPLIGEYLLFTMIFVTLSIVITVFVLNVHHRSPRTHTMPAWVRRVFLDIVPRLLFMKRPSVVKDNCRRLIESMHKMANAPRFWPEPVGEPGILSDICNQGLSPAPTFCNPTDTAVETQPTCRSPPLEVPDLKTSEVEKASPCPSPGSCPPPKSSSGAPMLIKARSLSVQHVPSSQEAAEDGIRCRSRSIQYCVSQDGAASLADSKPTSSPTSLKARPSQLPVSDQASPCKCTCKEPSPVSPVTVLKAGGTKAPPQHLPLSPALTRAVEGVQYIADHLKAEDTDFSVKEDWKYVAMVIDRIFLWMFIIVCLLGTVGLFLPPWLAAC
Neuronal acetylcholine receptor; alpha4/beta2 (Rattus norvegicus, UniProt P09483+P12390), sequence (P12390 whole entry): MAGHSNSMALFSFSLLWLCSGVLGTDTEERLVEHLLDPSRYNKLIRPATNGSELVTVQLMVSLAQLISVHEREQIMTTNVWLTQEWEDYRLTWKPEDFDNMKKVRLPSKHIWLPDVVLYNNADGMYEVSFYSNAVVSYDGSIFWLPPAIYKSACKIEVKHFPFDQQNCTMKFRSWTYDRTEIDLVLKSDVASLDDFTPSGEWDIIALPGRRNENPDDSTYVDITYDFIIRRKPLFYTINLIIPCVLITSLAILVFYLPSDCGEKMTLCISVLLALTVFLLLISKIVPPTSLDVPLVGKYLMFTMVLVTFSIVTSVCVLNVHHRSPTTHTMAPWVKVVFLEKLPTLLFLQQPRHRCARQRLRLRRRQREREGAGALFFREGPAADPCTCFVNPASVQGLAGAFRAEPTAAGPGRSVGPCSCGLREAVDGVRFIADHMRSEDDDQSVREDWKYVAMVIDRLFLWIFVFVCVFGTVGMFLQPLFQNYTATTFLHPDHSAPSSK
Neuronal acetylcholine receptor; alpha4/beta4, sequence (P09483 whole entry): as the sequence (P09483 whole entry) above
Neuronal acetylcholine receptor; alpha4/beta4, sequence (P12392 whole entry): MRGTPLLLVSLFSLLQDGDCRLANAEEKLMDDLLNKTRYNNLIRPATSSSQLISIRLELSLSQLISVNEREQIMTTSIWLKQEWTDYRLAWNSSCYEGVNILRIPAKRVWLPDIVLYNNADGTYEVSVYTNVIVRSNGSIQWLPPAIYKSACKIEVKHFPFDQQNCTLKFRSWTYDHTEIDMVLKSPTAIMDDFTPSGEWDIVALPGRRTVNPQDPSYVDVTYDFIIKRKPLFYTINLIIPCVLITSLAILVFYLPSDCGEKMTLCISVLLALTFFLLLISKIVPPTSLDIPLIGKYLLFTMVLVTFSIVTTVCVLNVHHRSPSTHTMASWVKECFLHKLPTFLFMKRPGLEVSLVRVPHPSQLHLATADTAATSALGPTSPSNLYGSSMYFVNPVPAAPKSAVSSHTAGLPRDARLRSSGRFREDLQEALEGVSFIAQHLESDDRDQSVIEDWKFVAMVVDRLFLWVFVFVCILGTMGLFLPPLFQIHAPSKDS
T2 sequence (P36544 whole entry): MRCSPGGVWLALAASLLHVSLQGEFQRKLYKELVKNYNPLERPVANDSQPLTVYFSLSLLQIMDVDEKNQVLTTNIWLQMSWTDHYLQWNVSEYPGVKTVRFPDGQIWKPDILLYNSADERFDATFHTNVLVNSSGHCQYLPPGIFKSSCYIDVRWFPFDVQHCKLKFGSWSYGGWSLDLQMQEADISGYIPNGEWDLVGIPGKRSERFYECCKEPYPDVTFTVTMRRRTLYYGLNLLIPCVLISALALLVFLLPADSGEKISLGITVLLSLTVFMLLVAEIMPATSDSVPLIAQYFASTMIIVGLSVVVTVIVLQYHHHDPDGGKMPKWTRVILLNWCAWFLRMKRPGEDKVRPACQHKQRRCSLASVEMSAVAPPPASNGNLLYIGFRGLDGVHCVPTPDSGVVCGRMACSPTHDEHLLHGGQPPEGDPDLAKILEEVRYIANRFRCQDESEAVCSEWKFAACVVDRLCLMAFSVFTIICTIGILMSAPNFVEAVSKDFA
Nicotinic acetylcholine receptor alpha-4/beta-2, sequence (Q9ERK7 whole entry): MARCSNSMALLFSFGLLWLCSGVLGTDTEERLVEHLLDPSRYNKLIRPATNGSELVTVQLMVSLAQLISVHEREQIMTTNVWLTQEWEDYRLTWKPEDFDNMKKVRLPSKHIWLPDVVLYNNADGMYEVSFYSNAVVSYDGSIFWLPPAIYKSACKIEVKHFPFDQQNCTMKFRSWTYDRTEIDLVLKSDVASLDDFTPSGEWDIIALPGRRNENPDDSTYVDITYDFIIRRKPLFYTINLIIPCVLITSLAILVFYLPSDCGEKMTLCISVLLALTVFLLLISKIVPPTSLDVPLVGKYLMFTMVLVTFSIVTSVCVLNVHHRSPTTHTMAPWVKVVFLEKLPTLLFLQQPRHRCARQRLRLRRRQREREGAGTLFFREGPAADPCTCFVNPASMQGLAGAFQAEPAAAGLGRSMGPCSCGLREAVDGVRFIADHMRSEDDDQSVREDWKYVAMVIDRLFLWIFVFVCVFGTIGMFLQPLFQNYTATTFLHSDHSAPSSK
Nicotinic acetylcholine receptor alpha-4/beta-2, sequence (Q8R493 whole entry): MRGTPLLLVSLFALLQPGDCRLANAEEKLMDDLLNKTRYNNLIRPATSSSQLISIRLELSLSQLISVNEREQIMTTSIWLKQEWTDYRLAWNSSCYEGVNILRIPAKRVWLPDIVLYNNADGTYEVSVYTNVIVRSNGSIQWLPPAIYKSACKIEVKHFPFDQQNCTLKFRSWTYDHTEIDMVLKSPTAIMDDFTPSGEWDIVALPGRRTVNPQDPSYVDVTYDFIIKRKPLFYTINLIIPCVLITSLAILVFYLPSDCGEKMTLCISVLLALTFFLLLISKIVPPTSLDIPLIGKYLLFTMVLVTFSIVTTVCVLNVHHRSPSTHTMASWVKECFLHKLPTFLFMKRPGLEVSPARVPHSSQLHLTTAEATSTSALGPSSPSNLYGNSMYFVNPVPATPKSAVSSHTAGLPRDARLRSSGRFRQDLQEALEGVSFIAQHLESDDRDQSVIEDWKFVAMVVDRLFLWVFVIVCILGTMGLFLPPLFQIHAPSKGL
T1 sequence (P04757 whole entry): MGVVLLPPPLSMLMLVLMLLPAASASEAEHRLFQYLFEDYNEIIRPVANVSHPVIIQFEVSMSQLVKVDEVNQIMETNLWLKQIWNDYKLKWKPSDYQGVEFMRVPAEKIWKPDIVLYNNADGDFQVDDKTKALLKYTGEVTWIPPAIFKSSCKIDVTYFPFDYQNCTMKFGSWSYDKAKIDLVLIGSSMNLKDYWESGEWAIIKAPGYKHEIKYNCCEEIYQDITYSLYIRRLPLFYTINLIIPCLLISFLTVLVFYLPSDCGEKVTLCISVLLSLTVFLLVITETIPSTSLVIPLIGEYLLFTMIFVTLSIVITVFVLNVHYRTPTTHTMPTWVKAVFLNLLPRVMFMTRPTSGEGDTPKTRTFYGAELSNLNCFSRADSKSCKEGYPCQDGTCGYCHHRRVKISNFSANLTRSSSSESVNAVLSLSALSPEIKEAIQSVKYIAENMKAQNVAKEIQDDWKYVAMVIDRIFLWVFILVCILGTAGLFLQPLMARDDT
T1 sequence (P12392 whole entry): as the sequence (P12392 whole entry) above
Neuronal acetylcholine receptor; alpha4/beta2 (Homo sapiens, UniProt P17787+P43681), sequence (P17787 whole entry): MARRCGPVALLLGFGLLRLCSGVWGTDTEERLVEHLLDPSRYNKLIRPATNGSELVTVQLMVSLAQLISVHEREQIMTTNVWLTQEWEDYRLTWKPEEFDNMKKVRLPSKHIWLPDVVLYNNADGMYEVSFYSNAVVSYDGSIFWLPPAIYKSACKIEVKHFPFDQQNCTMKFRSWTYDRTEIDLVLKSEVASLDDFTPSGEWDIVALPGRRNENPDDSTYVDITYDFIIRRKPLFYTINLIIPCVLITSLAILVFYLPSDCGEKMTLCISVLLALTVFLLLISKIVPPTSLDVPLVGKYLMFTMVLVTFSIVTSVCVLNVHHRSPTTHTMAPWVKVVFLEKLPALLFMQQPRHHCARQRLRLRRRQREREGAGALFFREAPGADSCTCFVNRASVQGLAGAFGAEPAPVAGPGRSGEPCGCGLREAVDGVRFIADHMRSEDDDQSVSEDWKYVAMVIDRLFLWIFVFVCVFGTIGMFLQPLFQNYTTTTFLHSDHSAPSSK
Neuronal acetylcholine receptor; alpha4/beta2 (Homo sapiens, UniProt P17787+P43681), sequence (P43681 whole entry): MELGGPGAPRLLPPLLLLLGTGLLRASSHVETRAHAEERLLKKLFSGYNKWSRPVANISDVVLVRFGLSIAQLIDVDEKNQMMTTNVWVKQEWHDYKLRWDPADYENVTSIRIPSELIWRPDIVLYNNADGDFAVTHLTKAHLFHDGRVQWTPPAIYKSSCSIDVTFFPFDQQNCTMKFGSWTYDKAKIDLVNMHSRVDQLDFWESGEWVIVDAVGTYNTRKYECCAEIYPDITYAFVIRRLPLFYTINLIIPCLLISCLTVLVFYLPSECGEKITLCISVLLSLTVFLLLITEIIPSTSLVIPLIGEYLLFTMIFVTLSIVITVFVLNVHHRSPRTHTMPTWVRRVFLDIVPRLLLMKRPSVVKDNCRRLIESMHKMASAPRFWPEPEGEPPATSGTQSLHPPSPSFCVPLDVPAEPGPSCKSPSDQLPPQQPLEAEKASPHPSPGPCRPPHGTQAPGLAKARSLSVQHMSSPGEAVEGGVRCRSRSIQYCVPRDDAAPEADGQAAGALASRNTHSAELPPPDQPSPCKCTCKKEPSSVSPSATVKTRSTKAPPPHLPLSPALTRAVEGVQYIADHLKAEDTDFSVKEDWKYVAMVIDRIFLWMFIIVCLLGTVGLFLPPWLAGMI

Turning to `COc1cc2c(cc1OCc1ccccc1)C[N+](C)(C)CC2`, the inhibition constant Ki in [1] worked out at 4.5 µM; in [2], 17 µM; in test [3] it was 30 µM. For the same molecule, the IC50 in test [4] is more than 300 µM; in test [5], 30 µM. Further, in test [6], the outcome was inactive.

As to `COc1ccc(CC2c3cc(OC)c(OC)cc3CC[N+]2(C)C)cc1OC` (configuration not stated), the Ki in test [1], in test [2] and in [3] was more than 100 µM throughout. Also, the IC50 in test [4] and in [5] was more than 100 µM throughout. Also, in [7], the result was Active.

Turning to `c1c2c(cc3c1OCO3)[C@@H]1CCCN1CC2`, the inhibition constant Ki in test [1] was 4.5 µM; in [2], 100 µM; in test [3] it was more than 100 µM. Also, the IC50 in test [4] is more than 100 µM; in [5] it was 30 µM. For the same molecule, the outcome in [8] was Active.

For `COc1cc2c(cc1OCc1ccccc1)CC[N+]1(C)CCCC21` (configuration not stated), the Ki was 2.1 µM in [1], 300 µM in [2] and 300 µM in test [3]. The values for the concentration for half-maximal inhibition (IC50) in test [4] and in test [5] were 300 µM and 3.1 µM, respectively. For the same molecule, the Activity entry in [9] is “Dose-dependent effect”. The outcome in test [6] was inactive.

Consider `COc1cc2c(cc1OCc1ccccc1)CC[N+](C)(C)C2`, for which the inhibitory constant (Ki) in [1] stood at 0.47 µM; in [2], 50 µM; in [3] it was 30 µM. Further, the values for the IC50 in test [4] and in test [5] were more than 300 µM and 7.2 µM, respectively. Further, the Activity entry in test [10] and in test [9] was “Dose-dependent effect” throughout. Further, the result in test [6] was inactive.

On to `c1c2c(cc3c1OCO3)[C@H]1CCCN1CC2`, for which the Ki was 0.17 µM in test [1], 6.6 µM in test [2] and 100 µM in [3]. Also, the figures for the IC50 in test [4] and in test [5] were more than 100 µM and 1.3 µM, respectively. In [7], the outcome was Active. The Activity entry in [11] is “Dose-dependent effect”.

With `COc1cc2c(cc1O)CCN1CC=C3C=C[C@H](OC)C[C@]321` [ERYSODINE], the inhibitory constant (Ki) in [12] was 0.05 µM.

For the molecule `CC[N+]1(C)CCc2cc(OC)c(OC)cc2C1` (configuration not stated), the inhibition constant (Ki) in test [1] was 9.7 µM; in [2], more than 300 µM; in test [3], more than 300 µM. Further, the half-maximal inhibitory concentration (IC50) is more than 300 µM in [4] and 11 µM in test [5]. Further, in [8], the result was Active.

With `COc1cc2c(cc1OCc1ccccc1)C1CCC[N+]1(C)CC2` (configuration not stated), the inhibitory constant (Ki) in test [1] turned out to be 11 µM; in test [2], 300 µM; in [3], 300 µM. The values for the IC50 in test [4] and in test [5] were 300 µM and 5.7 µM, respectively. Moreover, the Activity entry in [9] was “Dose-dependent effect”. Also, the result in [6] was inactive.

For `C[N+]1(C)CCc2cc3c(cc2C1)OCO3`, the Ki in test [1] turned out to be 0.38 µM; in test [2], 30 µM; in [3], 50 µM. The Ratio Ki in test [13] turned out to be 80; in test [14] it was 130. In addition, the concentration for half-maximal inhibition (IC50) was more than 300 µM in test [4] and 12 µM in [5]. The half-maximal effective concentration (EC50) in test [15] amounted to 2.6 µM.

With `C[N+]12CCCC1c1cc3c(cc1CC2)OCO3` (configuration not stated), the Ki in test [1] amounted to 0.14 µM; in test [2], 50 µM; in [3], 30 µM. The Ratio Ki in test [13] worked out at 360; in [14], 210; in test [16], 5. Moreover, the values for the IC50 in test [4] and in test [5] were 30 µM and 0.52 µM, respectively. Moreover, the EC50 in [15] is 2.6 µM.

Regarding `C[N+]12CCC[C@@H]1c1cc3c(cc1CC2)OCO3` (some centres not stated), the inhibition constant (Ki) worked out at 0.045 µM in [1], 2.7 µM in test [2] and 11 µM in test [3]. Moreover, the Ratio Ki in [16], in test [17] and in [18] was 10 in each case. The IC50 in test [4] is 50 µM; in test [5], 0.22 µM. Also, the EC50 in test [15] worked out at 1.6 µM. For the same molecule, the Ratio IC50 in [19] is 230. Moreover, the outcome in test [20] was Active.

Broadly, the Ki is a measure of affinity in units of concentration, obtained from inhibition or displacement. A high value points to weaker binding. In general, IC50 refers to the concentration that gives 50% inhibition. What is called EC50 is the concentration needed to bring the measured effect to its halfway point.
